Experimental findings from ChEMBL document CHEMBL4390662, “Design, synthesis and biological evaluation of novel α-acyloxy carboxamides via Passerini reaction as caspase 3/7 activators” (Eur J Med Chem, 2019) are described below.

The structures appear in SMILES notation. Values after ≈ are worked out from the molar mass of the structure shown. Active and inactive are the calls of the source. The rule behind the calls is not given here.

In series [1] the test system is WI-38. The series is described as follows: Cytotoxicity against human WI38 cells assessed as cell growth inhibition incubated for 72 hrs by MTT assay. As to conditions: for IC50: Homo sapiens, WI-38, 72 h; for EC100: human, wi-38, 72 h. Type of series: cell-based. In short, it runs like this: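 Wi-38 fibroblasts grown in DMEM with 10% FBS and seeded at 5×10^3 per well. Attachment 24 h, then serial concentrations for 72 h at 37°C, 5% CO2. MTT stock (5 mg/mL) added for 3 h at 37°C, DMSO solubilization, absorbance at 570 nm. IC50 estimated.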
(Tetrazolium dyes change colour on reduction, which living cells bring about.)

The subject of series [2] is MCF7. The experiment in a line: Cytotoxicity against human MCF7 cells assessed as cell growth inhibition incubated for 72 hrs by MTT assay. The class given is functional, cell-based. As to conditions: MCF7, 72 h. In short, it runs like this: (§1)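 Cells grown in RPMI-1640 with 10% FBS and seeded at 5×10^3 per well. After 24 h, serial concentrations given for 72 h at 37°C, 5% CO2. Then 5 mg/mL MTT stock added for 3 h, formazan dissolved in DMSO, A570 read. IC50 calculated from the curves.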

Series [3] concerns NFS-60. The experiment in a line: Cytotoxicity against mouse NFS60 cells assessed as cell growth inhibition incubated for 72 hrs by MTT assay. The class given is functional, cell-based. The settings on record: NFS-60, 72 h. A digest of the protocol:
as §1

In series [4] the test system is HepG2. The series is described as follows: Cytotoxicity against human HepG2 cells assessed as cell growth inhibition incubated for 72 hrs by MTT assay. As to conditions: HepG2, 72 h. Type of series: functional, cell-based. A digest of the protocol: as §1
A short description of series [5]: Selectivity index, ratio of IC50 for human WI38 cells to IC50 for human MCF7 cells. Type of series: toxicity. The settings on record: WI38 cells versus MCF7 cells, read-out: Ratio IC50. A digest of the protocol:
(§2)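 SI calculated as IC50 on normal Wi-38 fibroblasts divided by IC50 on the cancer cell line. Both came from 72 h MTT assays.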

A short description of series [6]: Selectivity index, ratio of IC50 for human WI38 cells to IC50 for mouse NFS60 cells. A digest of the protocol: as §2
Series [7] can be described thus: Selectivity index, ratio of IC50 for human WI38 cells to IC50 for human HepG2 cells. The settings on record: WI38 cells versus HepG2 cells, read-out: Ratio IC50. The class given is toxicity. A digest of the protocol:
as §2

For series [8], the system named is Staphylococcus aureus. The series is described as follows: Antimicrobial activity against Staphylococcus aureus ATCC 25923 incubated for 24 hrs by microdilution assay. The class given is functional. In short, it runs like this: (§3)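 Two-fold serial dilutions of test solutions made in Mueller Hinton broth and inoculated. Incubated at 37°C for 24 h. MIC taken as the lowest concentration with no growth. Ciprofloxacin is the antibacterial reference, fluconazole the antifungal one, and DMSO the blank.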
In general terms: Broth dilution looks for growth in wells or tubes with falling amounts of substance.

The test system of series [9] is Escherichia coli. The experiment in a line: Antimicrobial activity against Escherichia coli ATCC 25922 incubated for 24 hrs by microdilution assay. The class given is functional. A digest of the protocol: as §3
For series [10], the system named is Candida albicans. The experiment in a line: Antimicrobial activity against Candida albicans ATCC 90028 incubated for 24 hrs by microdilution assay. The class given is functional. In short, it runs like this: as §3
Series [11] deals with Staphylococcus aureus. The experiment in a line: Antimicrobial activity against Staphylococcus aureus ATCC 25923 incubated for 24 hrs by agar well diffusion assay. The class given is functional. A digest of the protocol:
(§4)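 Nutrient agar spread with 100 µL inoculum: bacteria at 1×10^8 CFU/mL, fungi at 1×10^6 CFU/mL. 10 mm wells loaded with 100 µL of compound in DMSO (final 1 mg/mL). Bacteria incubated 24 h at 37 °C, fungi 48 h at 28 °C. Inhibition zones measured in mm. Ciprofloxacin and fluconazole standards at 1 mg/mL, DMSO negative control.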
On the technique in general: In agar diffusion tests the substance spreads into inoculated agar from a disc or well.

Series [12] concerns Enterococcus faecalis. The experiment in a line: Antimicrobial activity against Enterococcus faecalis ATCC 29212 incubated for 24 hrs by agar well diffusion assay. The class given is functional. A digest of the protocol:
as §4

Series [13] has as its system Pseudomonas aeruginosa. The series is described as follows: Antimicrobial activity against Pseudomonas aeruginosa ATCC 27853 incubated for 24 hrs by agar well diffusion assay. Type of series: functional. In short, it runs like this: as §4
Series [14] concerns Escherichia coli. The experiment in a line: Antimicrobial activity against Escherichia coli ATCC 25922 incubated for 24 hrs by agar well diffusion assay. The class given is functional. A digest of the protocol:
as §4

Series [15] deals with Candida albicans. The experiment in a line: Antimicrobial activity against Candida albicans ATCC 90028 incubated for 48 hrs by agar well diffusion assay. Type of series: functional. A digest of the protocol: as §4

By IC50 is commonly meant the concentration that gives 50% inhibition. Broadly, the MIC is the least concentration at which growth counts as inhibited. Regarding `CCOC1(Nc2ccc([N+](=O)[O-])cc2)C(=O)c2ccccc2C1=O`, the IC50 in series [1] was determined as 47 nM; in series [2], 34.9 nM; in series [3] it was 27.8 nM; in series [4], 38.9 nM. Moreover, in [1], the EC100 was 0.0285 µM. Besides, the figures for the selectivity ratio in series [5] and in [7] were 1.35 and 1.21, respectively. In addition, the “Ratio IC50” value in [6] was 1.69. The same compound registered an MIC in series [8] (ATCC 25923, 24 h) of 1570 µM (≈ 512 µg/mL). In addition, the MIC result in series [9] and in [10] was “inactive” each time. For the same compound, the “diameter of the inhibition zone (DIZ)” value in [11] was determined as 12 mm; in series [12], 13 mm; in [13], 16 mm. For the same compound, the “diameter of the inhibition zone (DIZ)” value in series [14] and in series [15] was “inactive” in each case.
For the compound `CCC(=O)OC1(C(=O)Nc2ccc([N+](=O)[O-])cc2)CCCCC1`, the IC50 in series [1] came to 44.6 nM; in series [2] it was 14.1 nM; in series [3], 6.4 nM; in [4], 21.5 nM. Besides, the EC100 in [1] came out at 0.0169 µM. Also, the selectivity ratio in series [5] was found to be 3.16; in [7], 2.07. In addition, the “Ratio IC50” value in series [6] amounted to 6.968. Besides, the “diameter of the inhibition zone (DIZ)” value in series [11], in series [12], in series [14] and in series [15] was “inactive” in each case. Further, in [13], the “diameter of the inhibition zone (DIZ)” value stood at 12 mm.
As to `CC(=O)Oc1ccccc1C(=O)OC1(C(=O)Nc2ccc([N+](=O)[O-])cc2)CCCCC1`, the IC50 in series [1] turned out to be 48.4 nM; in [2], 16.9 nM; in series [3], 11.3 nM; in [4] it was 17.7 nM. The EC100 in series [1] worked out at 0.0355 µM. For the same compound, the values for the selectivity ratio in series [5] and in [7] were 2.86 and 2.73, respectively. Moreover, in series [6], the “Ratio IC50” value worked out at 4.283. For the same compound, the MIC entry in series [8] and in series [10] was “inactive” each time. For the same compound, 2400 µM (≈ 1020 µg/mL) was the least that counted as inhibitory in series [9] (ATCC 25922, 24 h) (MIC). Moreover, the “diameter of the inhibition zone (DIZ)” value in series [11], in series [12] and in series [15] was “inactive” throughout. For the same compound, the “diameter of the inhibition zone (DIZ)” value in series [13] and in series [14] was 16 mm in each case.
Regarding `CCOC(=O)c1ccccc1C(=O)OC1(C(=O)Nc2ccc([N+](=O)[O-])cc2)CCCCC1`, the IC50 in [1] stood at 386 nM; in series [2] it was 444 nM; in [3] it was 488 nM; in [4], 517 nM. Moreover, the EC100 in series [1] was 0.122 µM. Also, the results for the selectivity ratio in series [5] and in series [7] were 0.869 and 0.746, respectively. For the same compound, the “Ratio IC50” value in [6] worked out at 0.79.
With `CC(=O)OC1(C(=O)Nc2ccc([N+](=O)[O-])cc2)CCCCC1`, the IC50 in series [1] was determined as 386 nM; in series [2], 403 nM; in series [3], 517 nM; in [4], 519 nM. The EC100 in [1] came to 0.122 µM. The selectivity ratio in series [5] turned out to be 0.957; in series [7], 0.743. For the same compound, the “Ratio IC50” value in [6] is recorded as 0.746.
With `O=C(O)c1cn(C2CC2)c2cc(N3CCNCC3)c(F)cc2c1=O` [CIPROFLOXACIN], the MIC in [8] (ATCC 25923, 24 h) came out at 6 µM (≈ 1.99 µg/mL); in series [9] (ATCC 25922, 24 h), 3 µM (≈ 0.994 µg/mL). The “diameter of the inhibition zone (DIZ)” value in [11] was 26 mm; in series [12], 24 mm; in series [13], 40 mm; in series [14], 43 mm.
For `O=C(OC1(C(=O)Nc2ccc([N+](=O)[O-])cc2)CCCCC1)c1ccc(Br)cc1`, the half-maximal inhibitory concentration (IC50) in series [1] is 523 nM; in [2], 237 nM; in series [3] it was 236 nM; in [4] it was 284 nM. In series [1], the EC100 came out at 0.0095 µM. Moreover, the selectivity ratio was 2.21 in series [5] and 1.84 in [7]. Further, in series [6], the “Ratio IC50” value stood at 2.216.
As to `O=C(CCC(=O)OC1(C(=O)Nc2ccc([N+](=O)[O-])cc2)CCCCC1)OC1(C(=O)Nc2ccc([N+](=O)[O-])cc2)CCCCC1`, in series [1], the IC50 came out at 203 nM and the EC100 worked out at 0.02 µM.
Regarding `O=C(OC1(C(=O)Nc2ccc([N+](=O)[O-])cc2)CCCCC1)c1ccccc1`, the IC50 was 246 nM in series [1], 903 nM in series [2], 766 nM in [3] and 734 nM in [4]. Besides, in [1], the EC100 stood at 0.148 µM. The figures for the selectivity ratio in [5] and in series [7] were 0.272 and 0.335, respectively. Moreover, the “Ratio IC50” value in series [6] was 0.322.
`CC1(C)CC(=O)C=C(Nc2ccc([N+](=O)[O-])cc2)C1`: the IC50 is 319 nM in [1], 597 nM in series [2], 645 nM in series [3] and 667 nM in [4]. Further, the EC100 in [1] amounted to 0.157 µM. In addition, the selectivity ratio in [5] stood at 0.534; in [7], 0.478. For the same compound, the “Ratio IC50” value in series [6] came out at 0.494.
On to `O=C(/C=C/c1ccccc1)OC1(C(=O)Nc2ccc([N+](=O)[O-])cc2)CCCCC1`, for which the IC50 in series [1] was found to be 41 nM; in series [2], 57.6 nM; in series [3], 50.5 nM; in series [4], 52.9 nM. The EC100 in [1] came to 0.0197 µM. Further, the figures for the selectivity ratio in series [5] and in [7] were 0.711 and 0.774, respectively. Besides, the “Ratio IC50” value in [6] turned out to be 0.811. Further, the “diameter of the inhibition zone (DIZ)” value in series [11], in [12], in [13], in [14] and in series [15] was “inactive” in each case.
With `Cc1ccccc1C(=O)OC1(C(=O)Nc2ccc([N+](=O)[O-])cc2)CCCCC1`, in [1], the IC50 was determined as 352 nM and the EC100 turned out to be 0.018 µM. The IC50 in [2] worked out at 516 nM. For the same compound, the selectivity ratio in series [5] stood at 0.682.
The matching figures for `O=C(OC1(C(=O)Nc2ccc([N+](=O)[O-])cc2)CCCCC1)c1ccccc1I`: 396 nM, 0.0247 µM, 619 nM and 0.639.
`OC(Cn1cncn1)(Cn1cncn1)c1ccc(F)cc1F` [FLUCONAZOLE] registered a minimum inhibitory concentration (MIC) in series [10] (ATCC 90028, 24 h) of 1 µM (≈ 0.306 µg/mL). Also, in [15], the “diameter of the inhibition zone (DIZ)” value is 29 mm.
Turning to `O=C(OC1(C(=O)Nc2ccc([N+](=O)[O-])cc2)C(=O)c2ccccc2C1=O)c1ccc(C(F)(F)F)cc1`, the IC50 in series [1] was determined as 1960 nM; in series [2], 393 nM; in [3] it was 484 nM; in series [4], 428 nM. Further, the EC100 in series [1] turned out to be 0.635 µM. In addition, the selectivity ratio in series [5] is 5; in series [7], 4.59. Besides, in series [6], the “Ratio IC50” value is reported as 4.057.
With `O=C(OC1(C(=O)Nc2ccc([N+](=O)[O-])cc2)CCCCC1)c1ccc(C(F)(F)F)cc1`, the IC50 in series [1] is 185 nM; in series [2], 27.1 nM; in series [3], 26 nM; in [4], 29.1 nM. The EC100 in series [1] was determined as 0.0398 µM. Besides, the selectivity ratio in series [5] was 6.83; in series [7], 6.36. The “Ratio IC50” value in series [6] is 7.115. The “diameter of the inhibition zone (DIZ)” value in [11], in series [12], in series [13], in series [14] and in series [15] was “inactive” in each case.
